ChEMBL document CHEMBL3616444, “Design, synthesis and pharmacological evaluation of pyrimidobenzothiazole-3-carboxylate derivatives as selective L-type calcium channel blockers” (Bioorg Med Chem, 2015)
pIC50: −log10 of the molar value.

What was measured:
Rattus norvegicus [1] = experiment: Antihypertensive activity in Norwegian albino rat model of DOCA-salt-induced hypertension assessed as inhibition of systolic blood pressure at 10 mg/kg, po after 5 hrs by non-invasive tail cuff method relative to control; assay type: functional
Method in brief: (§1)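 DOCA-salt hypertensive rats; systolic pressure by tail cuff after 10 mg/kg, recorded hourly from 0 to 10 h; percent inhibition computed. Data as mean ± SEM, repeated-measures ANOVA.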

[2] = Inhibition of porcine kidney ACE assessed as reduction in hippuryl-histidyl-leucine hydrolysis to hippuric acid release incubated for 30 mins high-throughput colorimetric method; design: species or system Sus scrofa
Method in brief: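 Porcine kidney ACE in 1 M sodium borate buffer pH 8.2 with 0.3 M NaCl and 5 mM HHL substrate (stock); 37 °C for 30 min, stopped with 1 M HCl. Released hippuric acid complexed with pyridine and benzene sulfonyl chloride, cooled on ice, yellow colour read at 410 nm; IC50 from log plots, at least five determinations per concentration.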

Rattus norvegicus [3] = experiment: Antihypertensive activity in Norwegian albino rat model of DOCA-salt-induced hypertension assessed as inhibition of systolic blood pressure at 10 mg/kg, po after 6 hrs by non-invasive tail cuff method relative to control; assay type: functional; method in brief: as §1
Rattus norvegicus [4] = experiment: Antihypertensive activity in Norwegian albino rat model of DOCA-salt-induced hypertension assessed as inhibition of systolic blood pressure at 10 mg/kg, po after 8 hrs by non-invasive tail cuff method relative to control; assay type: functional; method in brief: as §1
Rattus norvegicus [5] = experiment: Antihypertensive activity in Norwegian albino rat model of DOCA-salt-induced hypertension assessed as inhibition of systolic blood pressure at 10 mg/kg, po after 3 hrs by non-invasive tail cuff method relative to control; assay type: functional; method in brief: as §1
Rattus norvegicus [6] = experiment: Antihypertensive activity in Norwegian albino rat model of DOCA-salt-induced hypertension assessed as inhibition of systolic blood pressure at 10 mg/kg, po after 10 hrs by non-invasive tail cuff method relative to control; assay type: functional; method in brief: as §1
Rattus norvegicus [7] = experiment: Antihypertensive activity in Norwegian albino rat model of DOCA-salt-induced hypertension assessed as inhibition of systolic blood pressure at 10 mg/kg, po after 4 hrs by non-invasive tail cuff method relative to control; assay type: functional; method in brief: as §1
Rattus norvegicus [8] = experiment: Antihypertensive activity in Norwegian albino rat model of DOCA-salt-induced hypertension assessed as inhibition of systolic blood pressure at 10 mg/kg, po after 7 hrs by non-invasive tail cuff method relative to control; assay type: functional; method in brief: as §1
Rattus norvegicus [9] = experiment: Antihypertensive activity in Norwegian albino rat model of DOCA-salt-induced hypertension assessed as inhibition of systolic blood pressure at 10 mg/kg, po after 2 hrs by non-invasive tail cuff method relative to control; assay type: functional; method in brief: as §1
[10] = biological target: Myosin light chain kinase, smooth muscle (Homo sapiens, UniProt Q15746); experiment: Inhibition of MLCK (unknown origin) incubated for 15 mins using [gamma-32P]-ATP by scintillation counting method; conditions: for pIC50: read-out: IC50; for IC50: read-out: pIC50 (converted)
Method in brief: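 Active MLCK thawed on ice with kinase assay and dilution buffers and substrate; reaction with γ-32P-ATP incubated 15 min at 30 °C in a water bath, spotted on phosphocellulose P81 paper, washed three times ~10 min in 1% phosphoric acid. Radioactivity by scintillation counting, blank-corrected cpm converted to specific activity (nmol/min/mg); IC50 from log plots, at least five determinations per concentration.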

Rattus norvegicus [11] = experiment: Antihypertensive activity in Norwegian albino rat model of DOCA-salt-induced hypertension assessed as inhibition of systolic blood pressure at 10 mg/kg, po after 9 hrs by non-invasive tail cuff method relative to control; assay type: functional; method in brief: as §1
Rattus norvegicus [12] = experiment: Antihypertensive activity in Norwegian albino rat model of DOCA-salt-induced hypertension assessed as inhibition of systolic blood pressure at 10 mg/kg, po after 1 hr by non-invasive tail cuff method relative to control; assay type: functional; method in brief: as §1
Rattus norvegicus [13] = experiment: Antihypertensive activity in Norwegian albino rat assessed as inhibition of systolic blood pressure at 10 mg/kg, po after 3 hrs by invasive carotid artery cannulation method relative to control; assay type: functional
Rattus norvegicus [14] = experiment: Antihypertensive activity in Norwegian albino rat assessed as inhibition of systolic blood pressure at 10 mg/kg, po after 4 hrs by invasive carotid artery cannulation method relative to control; assay type: functional
Rattus norvegicus [15] = experiment: Antihypertensive activity in Norwegian albino rat assessed as inhibition of systolic blood pressure at 10 mg/kg, po after 1 hr by invasive carotid artery cannulation method relative to control; assay type: functional
Rattus norvegicus [16] = experiment: Antihypertensive activity in Norwegian albino rat assessed as inhibition of systolic blood pressure at 10 mg/kg, po after 0.3 hrs by invasive carotid artery cannulation method relative to control; assay type: functional
Rattus norvegicus [17] = experiment: Antihypertensive activity in Norwegian albino rat assessed as inhibition of systolic blood pressure at 10 mg/kg, po after 2 hrs by invasive carotid artery cannulation method relative to control; assay type: functional
Rattus norvegicus [18] = experiment: Antihypertensive activity in Norwegian albino rat assessed as inhibition of systolic blood pressure at 10 mg/kg, po after 0.15 hrs by invasive carotid artery cannulation method relative to control; assay type: functional
physchem = conditions: buffer, pH 7.4
Rattus norvegicus [19] = experiment: Gastrointestinal toxicity in Norwegian rat assessed as ulcerative index at 50 mg/kg, po after 17 hrs; assay type: organism-based; conditions: in vivo
Rattus norvegicus [20] = experiment: Antihypertensive activity in Norwegian albino rat assessed as inhibition of diastolic blood pressure at 10 mg/kg, po after 0.3 hrs by invasive carotid artery cannulation method relative to control
Rattus norvegicus [21] = experiment: Antihypertensive activity in Norwegian albino rat assessed as inhibition of diastolic blood pressure at 10 mg/kg, po after 4 hrs by invasive carotid artery cannulation method relative to control
Rattus norvegicus [22] = experiment: Antihypertensive activity in Norwegian albino rat assessed as inhibition of diastolic blood pressure at 10 mg/kg, po after 3 hrs by invasive carotid artery cannulation method relative to control
Rattus norvegicus [23] = experiment: Antihypertensive activity in Norwegian albino rat assessed as inhibition of diastolic blood pressure at 10 mg/kg, po after 1 hr by invasive carotid artery cannulation method relative to control
Rattus norvegicus [24] = experiment: Antihypertensive activity in Norwegian albino rat assessed as inhibition of diastolic blood pressure at 10 mg/kg, po after 2 hrs by invasive carotid artery cannulation method relative to control
Rattus norvegicus [25] = experiment: Antihypertensive activity in Norwegian albino rat assessed as inhibition of diastolic blood pressure at 10 mg/kg, po after 0.15 hrs by invasive carotid artery cannulation method relative to control

Myosin light chain kinase, smooth muscle, sequence (Q15746 whole entry): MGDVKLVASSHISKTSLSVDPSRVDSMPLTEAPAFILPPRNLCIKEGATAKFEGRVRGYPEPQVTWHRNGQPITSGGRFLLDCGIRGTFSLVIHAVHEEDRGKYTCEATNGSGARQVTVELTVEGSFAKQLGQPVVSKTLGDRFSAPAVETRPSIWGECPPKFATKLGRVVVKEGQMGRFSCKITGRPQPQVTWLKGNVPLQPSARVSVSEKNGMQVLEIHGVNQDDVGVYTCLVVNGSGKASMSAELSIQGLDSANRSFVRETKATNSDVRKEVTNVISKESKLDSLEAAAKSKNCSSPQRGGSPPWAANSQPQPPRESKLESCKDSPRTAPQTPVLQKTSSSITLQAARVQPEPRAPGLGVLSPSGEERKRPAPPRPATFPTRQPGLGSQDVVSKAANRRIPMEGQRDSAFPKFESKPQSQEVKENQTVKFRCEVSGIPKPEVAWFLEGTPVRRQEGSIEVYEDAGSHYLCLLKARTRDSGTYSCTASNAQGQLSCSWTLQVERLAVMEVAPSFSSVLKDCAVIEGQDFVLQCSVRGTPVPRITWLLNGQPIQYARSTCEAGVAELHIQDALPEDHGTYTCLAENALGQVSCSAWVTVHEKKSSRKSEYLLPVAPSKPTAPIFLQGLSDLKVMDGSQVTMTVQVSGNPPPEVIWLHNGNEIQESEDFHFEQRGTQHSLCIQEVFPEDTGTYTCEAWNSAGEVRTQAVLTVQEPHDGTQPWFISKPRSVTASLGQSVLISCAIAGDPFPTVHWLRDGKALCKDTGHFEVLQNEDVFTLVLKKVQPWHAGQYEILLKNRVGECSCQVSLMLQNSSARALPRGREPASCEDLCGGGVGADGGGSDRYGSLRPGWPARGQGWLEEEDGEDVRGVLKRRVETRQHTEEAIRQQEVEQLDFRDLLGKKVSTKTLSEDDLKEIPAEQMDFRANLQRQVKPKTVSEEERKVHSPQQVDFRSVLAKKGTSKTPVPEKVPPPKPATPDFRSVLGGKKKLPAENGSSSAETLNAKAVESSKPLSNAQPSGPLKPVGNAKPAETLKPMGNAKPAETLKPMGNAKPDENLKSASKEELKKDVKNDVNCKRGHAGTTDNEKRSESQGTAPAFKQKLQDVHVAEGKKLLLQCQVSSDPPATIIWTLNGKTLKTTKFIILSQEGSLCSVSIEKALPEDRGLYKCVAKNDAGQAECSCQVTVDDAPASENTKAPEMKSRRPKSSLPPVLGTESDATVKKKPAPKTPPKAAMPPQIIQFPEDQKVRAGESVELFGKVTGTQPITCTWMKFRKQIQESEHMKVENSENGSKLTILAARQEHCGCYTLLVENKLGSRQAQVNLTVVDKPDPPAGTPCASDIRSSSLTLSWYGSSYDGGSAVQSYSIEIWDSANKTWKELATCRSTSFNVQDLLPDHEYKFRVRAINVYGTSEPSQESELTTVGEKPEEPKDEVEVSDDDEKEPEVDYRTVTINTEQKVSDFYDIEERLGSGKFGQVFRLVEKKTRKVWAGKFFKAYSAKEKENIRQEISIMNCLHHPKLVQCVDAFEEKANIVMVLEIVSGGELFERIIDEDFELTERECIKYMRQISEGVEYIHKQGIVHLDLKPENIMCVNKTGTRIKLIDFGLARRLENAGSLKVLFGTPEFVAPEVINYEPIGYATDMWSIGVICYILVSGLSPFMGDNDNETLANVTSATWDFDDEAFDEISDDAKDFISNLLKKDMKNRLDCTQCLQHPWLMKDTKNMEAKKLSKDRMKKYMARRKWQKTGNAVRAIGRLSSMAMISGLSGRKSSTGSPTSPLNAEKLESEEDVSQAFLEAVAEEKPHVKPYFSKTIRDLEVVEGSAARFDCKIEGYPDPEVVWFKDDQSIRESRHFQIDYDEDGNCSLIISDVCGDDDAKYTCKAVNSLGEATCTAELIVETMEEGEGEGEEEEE

Structure (SMILES)	inhibition in vivo at 10 mg/kg (Rattus norvegicus [1]) [%]	pIC50 [2]	inhibition in vivo at 10 mg/kg (Rattus norvegicus [3]) [%]	inhibition in vivo at 10 mg/kg (Rattus norvegicus [4]) [%]	inhibition in vivo at 10 mg/kg (Rattus norvegicus [5]) [%]	inhibition in vivo at 10 mg/kg (Rattus norvegicus [6]) [%]	inhibition in vivo at 10 mg/kg (Rattus norvegicus [7]) [%]	inhibition in vivo at 10 mg/kg (Rattus norvegicus [8]) [%]	inhibition in vivo at 10 mg/kg (Rattus norvegicus [9]) [%]	pIC50 [10]	inhibition in vivo at 10 mg/kg (Rattus norvegicus [11]) [%]	inhibition in vivo at 10 mg/kg (Rattus norvegicus [12]) [%]	inhibition in vivo at 10 mg/kg (Rattus norvegicus [13]) [%]	inhibition in vivo at 10 mg/kg (Rattus norvegicus [14]) [%]	inhibition in vivo at 10 mg/kg (Rattus norvegicus [15]) [%]	inhibition in vivo at 10 mg/kg (Rattus norvegicus [16]) [%]	inhibition in vivo at 10 mg/kg (Rattus norvegicus [17]) [%]	inhibition in vivo at 10 mg/kg (Rattus norvegicus [18]) [%]	logD (physchem)	UI (Rattus norvegicus [19])	also measured
Cc1cc(C)nc(Nc2nc3ccccc3s2)n1	5.33	< 4.00	7.11	8.44	0.44	8.89	1.33	8.44	0	< 4.00	8.89	0.44									
CC(=O)c1c(C)nc(Nc2nc3ccccc3s2)nc1C	5.31	< 4.00	7.08	7.52	0.88	8.41	2.21	7.52	0.44	< 4.00	7.96	0.88									
COC(=O)C1=C(C)N=C2Sc3ccccc3N2C1c1ccc(Cl)cc1 (stereo not drawn)	28.8	< 4.00	28.8	33.6	14.6	40.3	24.8	31.4	11.5	5.04	38	2.65	31	49.6	15.9	4.42	24.8	2.21	5.44	0.36	IC50 [10]: 11000 µM
COC(=O)C1=C(C)N=C2Sc3ccccc3N2C1c1ccc(OC)cc1 (stereo not drawn)	24.4	< 4.00	25.3	35.6	13.3	48.9	20	31.1	1.78	5.67	40	1.33	31	42.5	15.9	7.08	27	4.42	4.64	0.54	IC50 [10]: 46700 µM
COC(=O)C1=C(C)N=C2Sc3ccccc3N2C1c1ccc([N+](=O)[O-])cc1 (stereo not drawn)	27	< 4.00	38	42.5	13.7	46.9	24.8	40.3	4.87	5.69	46.9	0	31	48.7	15.9	4.42	24.8	2.21	4.49	0.2	IC50 [10]: 49000 µM
COC(=O)C1=C(C)N=C2Sc3ccccc3N2C1c1ccc(O)c(OC)c1 (stereo not drawn)	27.5	< 4.00	32.4	37.8	13.1	41	19.8	36.5	5.41	5.44	40.1	0.9	31	42.5	15.9	7.08	27	4.42	3.89	0.2	IC50 [10]: 27200 µM
CC(C)Cc1ccc(C(C)C(=O)O)cc1 (stereo not drawn) [IBUPROFEN]																				1.97	
COC(=O)C1=C(C)NC(C)=C(C(=O)OC)C1c1ccccc1[N+](=O)[O-] [NIFEDIPINE]	23.1	5.63	32.9	47.6	14.2	54.2	19.1	41.8	10.7	5.69	52	4.89								0.54	inhibition in vivo at 10 mg/kg (Rattus norvegicus [20]): 13.8%; inhibition in vivo at 10 mg/kg (Rattus norvegicus [21]): 53.8%; inhibition in vivo at 10 mg/kg (Rattus norvegicus [22]): 37.3%; inhibition in vivo at 10 mg/kg (Rattus norvegicus [23]): 16%; inhibition in vivo at 10 mg/kg (Rattus norvegicus [24]): 26.7%; inhibition in vivo at 10 mg/kg (Rattus norvegicus [25]): 6.22%
